Measurements from ChEMBL document CHEMBL4393701, “Appendix A. dithioloquinolinethiones as new potential multitargeted antibacterial and antifungal agents: Synthesis, biological evaluation and molecular docking studies” (2019).
Converted amounts (≈) assume the structure as drawn.

Tests used:
Bacillus cereus [1] = test: Antibacterial activity against Bacillus cereus clinical isolate after 24 hrs by iodonitrotetrazolium chloride dye based microdilution assay; format: functional
Method in brief: (§1)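 Fresh overnight cultures adjusted spectrophotometrically to 1×10^5 CFU/mL, giving 1.0×10^4 CFU per well in tryptic soy broth. Compounds were dissolved in 5% DMSO and tested at 0.001-1.0 mg/ml by serial dilution; 5% DMSO was the negative control. After 24 h at 37 °C, 0.2 mg/mL INT solution was added for 30 min at 37 °C and OD read at 655 nm. MIC is the lowest concentration giving significant growth inhibition versus the positive control. Duplicates, repeated three times.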

Bacillus cereus [2] = test: Bactericidal activity against Bacillus cereus clinical isolate incubated for 24 hrs followed by re-plating on tryptic soy broth; format: functional
Method in brief: (§2)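 Bacteria were grown in tryptic soy broth, 1.0×10^4 CFU per well, with compounds in 5% DMSO at 0.001-1.0 mg/ml for 24 h at 37 °C. Then 10 µL was subcultured into fresh TSB. MBC is the lowest concentration showing no growth after subculture, taken as 99.5% kill of the original inoculum. Duplicates, repeated three times.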

Micrococcus flavus [3] = test: Antibacterial activity against Micrococcus flavus ATCC 10240 after 24 hrs by iodonitrotetrazolium chloride dye based microdilution method; format: functional; conditions: ATCC 10240, 24 h; method in brief: as §1
Micrococcus flavus [4] = test: Bactericidal activity against Micrococcus flavus ATCC 10240 incubated for 24 hrs followed by re-plating on tryptic soy broth; format: functional; conditions: ATCC 10240, 24 h; method in brief: as §2
Staphylococcus aureus [5] = test: Antibacterial activity against Staphylococcus aureus ATCC 6538 after 24 hrs by iodonitrotetrazolium chloride dye based microdilution method; format: functional; conditions: ATCC 6538, 24 h; method in brief: as §1
Staphylococcus aureus [6] = test: Bactericidal activity against Staphylococcus aureus ATCC 6538 incubated for 24 hrs followed by re-plating on tryptic soy broth; format: functional; conditions: ATCC 6538, 24 h; method in brief: as §2
Listeria monocytogenes [7] = test: Antibacterial activity against Listeria monocytogenes NCTC 7973 after 24 hrs by iodonitrotetrazolium chloride dye based microdilution method; format: functional; conditions: NCTC 7973, 24 h; method in brief: as §1
Listeria monocytogenes [8] = test: Bactericidal activity against Listeria monocytogenes NCTC 7973 incubated for 24 hrs followed by re-plating on tryptic soy broth; format: functional; conditions: NCTC 7973, 24 h; method in brief: as §2
Enterobacter cloacae [9] = test: Antibacterial activity against Enterobacter cloacae clinical isolate after 24 hrs by iodonitrotetrazolium chloride dye based microdilution method; format: functional; method in brief: as §1
Enterobacter cloacae [10] = test: Bactericidal activity against Enterobacter cloacae incubated for 24 hrs followed by re-plating on tryptic soy broth; format: functional; method in brief: as §2
Pseudomonas aeruginosa [11] = test: Antibacterial activity against Pseudomonas aeruginosa ATCC 27853 after 24 hrs by iodonitrotetrazolium chloride dye based microdilution method; format: functional; conditions: ATCC 27853, 24 h; method in brief: as §1
Pseudomonas aeruginosa [12] = test: Bactericidal activity against Pseudomonas aeruginosa ATCC 27853 incubated for 24 hrs followed by re-plating on tryptic soy broth; format: functional; conditions: ATCC 27853, 24 h; method in brief: as §2
Salmonella typhimurium [13] = test: Antibacterial activity against Salmonella typhimurium ATCC 13311 after 24 hrs by iodonitrotetrazolium chloride dye based microdilution method; format: functional, Salmonella enterica subsp. enterica serovar Typhimurium; conditions: Salmonella enterica, ATCC 13311, 24 h; method in brief: as §1
Salmonella typhimurium [14] = test: Bactericidal activity against Salmonella typhimurium ATCC 13311 incubated for 24 hrs followed by re-plating on tryptic soy broth; format: functional, Salmonella enterica subsp. enterica serovar Typhimurium; conditions: Salmonella enterica, ATCC 13311, 24 h; method in brief: as §2
Escherichia coli [15] = test: Antibacterial activity against Escherichia coli ATCC 35210 after 24 hrs by iodonitrotetrazolium chloride dye based microdilution method; format: functional; conditions: ATCC 35210, 24 h; method in brief: as §1
Escherichia coli [16] = test: Bactericidal activity against Escherichia coli ATCC 35210 incubated for 24 hrs followed by re-plating on tryptic soy broth; format: functional; conditions: ATCC 35210, 24 h; method in brief: as §2
Aspergillus fumigatus [17] = test: Antifungal activity against Aspergillus fumigatus ATCC 1022 after 72 hrs by microdilution technique; format: functional; conditions: ATCC 1022, 72 h
Method in brief: (§3)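 Spores were washed off malt agar with 0.85% saline containing 0.1% Tween 80 and adjusted to about 1.0×10^5 per well. Compounds in 5% DMSO were serially diluted (0.001-1.0 mg/ml) in malt broth with inoculum. Plates were shaken at 160 rpm for 72 h at 28 °C. MIC is the lowest concentration without visible growth under a binocular microscope. Three independent experiments in duplicate.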

Aspergillus fumigatus [18] = test: Fungicidal activity against Aspergillus fumigatus ATCC 1022 incubated for 72 hrs followed by sub-culturing on broth malt medium and measured after 72 hrs; format: functional; conditions: ATCC 1022, 72 h
Method in brief: (§4)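 After 72 h exposure in malt broth, 2 µL from test wells was subcultured into wells holding 100 µL broth and incubated a further 72 h at 28 °C. MFC is the lowest concentration with no visible growth, taken as 99.5% kill of the original inoculum. Three independent experiments in duplicate.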

Aspergillus versicolor [19] = test: Antifungal activity against Aspergillus versicolor ATCC 11730 after 72 hrs by microdilution method; format: functional; conditions: ATCC 11730, 72 h; method in brief: as §3
Aspergillus versicolor [20] = test: Fungicidal activity against Aspergillus versicolor ATCC 11730 incubated for 72 hrs followed by sub-culturing on broth malt medium and measured after 72 hrs; format: functional; conditions: ATCC 11730, 72 h; method in brief: as §4
Aspergillus ochraceus [21] = test: Antifungal activity against Aspergillus ochraceus ATCC 12066 after 72 hrs by microdilution technique; format: functional; conditions: ATCC 12066, 72 h; method in brief: as §3
Aspergillus ochraceus [22] = test: Fungicidal activity against Aspergillus ochraceus ATCC 12066 incubated for 72 hrs followed by sub-culturing on broth malt medium and measured after 72 hrs; format: functional; conditions: ATCC 12066, 72 h; method in brief: as §4
Aspergillus niger [23] = test: Antifungal activity against Aspergillus niger ATCC 6275 after 72 hrs by microdilution technique; format: functional; conditions: ATCC 6275, 72 h; method in brief: as §3
Aspergillus niger [24] = test: Fungicidal activity against Aspergillus niger ATCC 6275 incubated for 72 hrs followed by sub-culturing on broth malt medium and measured after 72 hrs; format: functional; conditions: ATCC 6275, 72 h; method in brief: as §4
Trichoderma viride [25] = test: Antifungal activity against Trichoderma viride IAM 5061 after 72 hrs by microdilution technique; format: functional; conditions: IAM 5061, 72 h; method in brief: as §3
Trichoderma viride [26] = test: Fungicidal activity against Trichoderma viride IAM 5061 incubated for 72 hrs followed by sub-culturing on broth malt medium and measured after 72 hrs; format: functional; conditions: IAM 5061, 72 h; method in brief: as §4
Penicillium ochrochloron [27] = test: Antifungal activity against Penicillium ochrochloron ATCC 9112 after 72 hrs by microdilution technique; format: functional; conditions: ATCC 9112, 72 h; method in brief: as §3
Penicillium ochrochloron [28] = test: Fungicidal activity against Penicillium ochrochloron ATCC 9112 incubated for 72 hrs followed by sub-culturing on broth malt medium and measured after 72 hrs; format: functional; conditions: ATCC 9112, 72 h; method in brief: as §4
[29] = Antifungal activity against Penicillium funiculosum ATCC 36839 after 72 hrs by microdilution technique; format: functional; conditions: Talaromyces pinophilus, ATCC 36839, 72 h; method in brief: as §3
[30] = Fungicidal activity against Penicillium funiculosum ATCC 36839 incubated for 72 hrs followed by sub-culturing on broth malt medium and measured after 72 hrs; format: functional; conditions: Talaromyces pinophilus, ATCC 36839, 72 h; method in brief: as §4
Penicillium cyclopium [31] = test: Antifungal activity against Penicillium verrucosum var. cyclopium food isolate after 72 hrs by microdilution technique; format: functional; method in brief: as §3
Penicillium cyclopium [32] = test: Fungicidal activity against Penicillium verrucosum var. cyclopium food isolate incubated for 72 hrs followed by sub-culturing on broth malt medium and measured after 72 hrs; format: functional; method in brief: as §4

In the case of `Cc1ccc2c(c1)-c1c(ssc1=S)C(C)(C)N2C(=O)CSc1nn(-c2ccccc2)c(=S)s1`, the MIC (Bacillus cereus [1]) is reported as 27.5 µM (≈ 15 µg/mL), the MBC (Bacillus cereus [2]) is reported as 55 µM (≈ 30 µg/mL) and the MIC (Micrococcus flavus [3]) is reported as 27.5 µM (≈ 15 µg/mL). It also gave an MBC (Micrococcus flavus [4]) of 55 µM (≈ 30 µg/mL), an MIC (Staphylococcus aureus [5]) of 27.5 µM (≈ 15 µg/mL) and an MBC (Staphylococcus aureus [6]) of 55 µM (≈ 30 µg/mL). The MIC (Listeria monocytogenes [7]) was 27.5 µM (≈ 15 µg/mL), the MBC (Listeria monocytogenes [8]) was 55 µM (≈ 30 µg/mL) and the MIC (Enterobacter cloacae [9]) was 27.5 µM (≈ 15 µg/mL). It also gave an MBC (Enterobacter cloacae [10]) of 55 µM (≈ 30 µg/mL), an MIC (Pseudomonas aeruginosa [11]) of 27.5 µM (≈ 15 µg/mL) and an MBC (Pseudomonas aeruginosa [12]) of 55 µM (≈ 30 µg/mL). For the same molecule, the MIC (Salmonella typhimurium [13]) was 27.5 µM (≈ 15 µg/mL), the MBC (Salmonella typhimurium [14]) was 55 µM (≈ 30 µg/mL) and the MIC (Escherichia coli [15]) was 27.5 µM (≈ 15 µg/mL). For the same molecule, the MBC (Escherichia coli [16]) was 55 µM (≈ 30 µg/mL), the MIC (Aspergillus fumigatus [17]) was 8.24 ×10⁻² mM and the MFC (Aspergillus fumigatus [18]) was 22 ×10⁻² mM. It also gave an MIC (Aspergillus versicolor [19]) of 22 ×10⁻² mM, an MFC (Aspergillus versicolor [20]) of 44 ×10⁻² mM and an MIC (Aspergillus ochraceus [21]) of 1.47 ×10⁻² mM. It also gave an MFC (Aspergillus ochraceus [22]) of 2.75 ×10⁻² mM, an MIC (Aspergillus niger [23]) of 2.02 ×10⁻² mM and an MFC (Aspergillus niger [24]) of 5.5 ×10⁻² mM. It also gave an MIC (Trichoderma viride [25]) of 1.1 ×10⁻² mM, an MFC (Trichoderma viride [26]) of 1.47 ×10⁻² mM and an MIC (Penicillium ochrochloron [27]) of 2.75 ×10⁻² mM. It also gave an MFC (Penicillium ochrochloron [28]) of 5.5 ×10⁻² mM, an MIC [29] of 2.75 ×10⁻² mM and an MFC [30] of 5.5 ×10⁻² mM. The MIC (Penicillium cyclopium [31]) was 22 ×10⁻² mM and the MFC (Penicillium cyclopium [32]) was 44 ×10⁻² mM.
